Data as given in ChEMBL document CHEMBL4673212, “Investigation of synergistic antimicrobial effects of the drug combinations of meropenem and 1,2-benzisoselenazol-3(2H)-one derivatives on carbapenem-resistant Enterobacteriaceae producing NDM-1” (Eur J Med Chem, 2018).
The source made the active and inactive calls. No cut-off for these calls is given here.

Legend:
Morganella morganii [1] = test: Potentiation of meropenem-induced antibacterial activity against carbapenem-resistant Morganella morganii isolate 26 assessed as meropenem MIC by CLSI protocol based assay (reference value: 64 ug/ml); assay type: functional
Enterobacter cloacae [2] = test: Potentiation of meropenem-induced antibacterial activity against carbapenem-resistant Enterobacter cloacae isolate 22 harboring CTX-M-14, TEM-1 and SHV-12 assessed as meropenem MIC by CLSI protocol based assay (Rvb >= 128 ug/ml); assay type: functional
Escherichia coli = test: Potentiation of meropenem-induced antibacterial activity against Escherichia coli TG1 transformed with IncX3 plasmid expressing blaNDM-1 assessed as bacterial growth inhibition by measuring meropenem MIC incubated for overnight by CLSI protocol based assay; assay type: functional; details: time 12 hrs
Morganella morganii [3] = test: Growth inhibition of carbapenem-resistant Morganella morganii isolate 23 by CLSI protocol based assay; assay type: functional
Klebsiella pneumoniae = test: Synergistic antibacterial activity against carbapenem-resistant Klebsiella pneumoniae isolate 14 harboring CTX-M-14, KPC-2 and SHV-12 assessed as fractional inhibitory concentration index in presence of meropenem by CLSI protocol based assay; assay type: functional
In short: (§1)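 FIC index from MICs of compound alone, meropenem alone, and the 1:1 (mass) compound–meropenem combination, read by eye after overnight incubation in a CLSI-based assay. FIC index = MICcombo/MICcpd + MICcombo/MICMem. FIC index ≤0.5 counted as synergy. At least triplicate assays. Clinical NDM-1 isolates for 17-39; E. coli TG1 carrying the IncX3 blaNDM-1 plasmid for 15.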

[4] = Covalent inhibition of Escherichia coli NDM-1 using nitrocefin as substrate
Morganella morganii [5] = test: Growth inhibition of carbapenem-resistant Morganella morganii isolate 26 by CLSI protocol based assay; assay type: functional
Citrobacter freundii [6] = test: Synergistic antibacterial activity against carbapenem-resistant Citrobacter freundii isolate 43 assessed as fractional inhibitory concentration index in presence of meropenem by CLSI protocol based assay; assay type: functional; in short: as §1
Enterobacter cloacae [7] = test: Synergistic antibacterial activity against carbapenem-resistant Enterobacter cloacae isolate 07 harboring CTX-M-14, TEM-1 and SHV-12 assessed as fractional inhibitory concentration index in presence of meropenem by CLSI protocol based assay; assay type: functional; in short: as §1
Citrobacter freundii [8] = test: Potentiation of meropenem-induced antibacterial activity against carbapenem-resistant Citrobacter freundii isolate 35 harboring CTX-M-3, KPC-2 and SHV-12 assessed as meropenem MIC by CLSI protocol based assay (Rvb >= 128 ug/ml); assay type: functional
Enterobacter cloacae [9] = test: Growth inhibition of carbapenem-resistant Enterobacter cloacae isolate 28 harboring TEM-1 and SHV-12 by CLSI protocol based assay; assay type: functional
[10] = target: Metallo-beta-lactamase type 2 (Klebsiella pneumoniae) (UniProt C7C422); test: Inhibition of wild type N-terminal His6-tagged Klebsiella pneumoniae NDM-1 expressed in Escherichia coli BL21 assessed as residual activity preincubated for 20 mins by rapid high dilution method relative to control
Chain of Metallo-beta-lactamase type 2 (Klebsiella pneumoniae) (C7C422 whole entry, the tested form may be a part): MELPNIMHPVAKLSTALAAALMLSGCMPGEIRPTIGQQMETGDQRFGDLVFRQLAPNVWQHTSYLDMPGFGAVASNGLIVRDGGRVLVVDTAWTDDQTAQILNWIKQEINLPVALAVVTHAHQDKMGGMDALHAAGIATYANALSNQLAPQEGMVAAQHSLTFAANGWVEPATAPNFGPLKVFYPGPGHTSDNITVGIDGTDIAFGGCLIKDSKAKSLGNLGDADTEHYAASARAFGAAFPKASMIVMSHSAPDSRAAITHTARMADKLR
In short: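 Reversibility was tested by rapid high dilution: NDM-1 was preincubated 20 min with compound, then diluted. Residual nitrocefin hydrolysis was compared with an enzyme control lacking compound.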

Enterobacter cloacae [11] = test: Potentiation of meropenem-induced antibacterial activity against NDM-1 producing Enterobacter cloacae isolate 10 infected in Galleria mellonella assessed as increase in larvae survival at 10 mg/kg pretreated for 1hr with compound followed by bacterial infection and measured after 48 hrs (reference value: 20 %); assay type: functional; details: time 49 hrs
[12] = Toxicity in Galleria mellonella wax moth larve assessed as mortality at 2 mg/kg cotreated with 2 mg/kg meropenem relative to control; assay type: organism-based; details: in vivo, read-out: Activity
In short: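 G. mellonella larvae (250–300 mg, n=10) infected in the hemocoel at the last left proleg with E. cloacae EL10 at 2.5 × 10^5 CFU/larva in PBS. Treatment was injected at the next left proleg 1 h from inoculation: vehicle, single agents at 10 mg/kg, or combinations at 2+2 or 10+10 mg/kg. Larvae were held at 37 °C and scored every 12 h for 48 h (no response to stimuli = dead). Log-rank test. Three independent experiments.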

L929 = test: Cytotoxicity against mouse L929 cells assessed as increase in cell viability at 2 mg/ml measured after 48 hrs by MTT assay; assay type: cell-based; details: l929, 48 h
In short: (§2)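 MTT assay. HeLa or L929 cells were seeded at 1×10^4/well in DMEM with 10% FBS and grown 12 h at 37 °C. They were exposed to 0.13–2 mg/mL compound (DMSO stock) for 48 h, then given 0.5 mg/mL MTT for 3 h at 37 °C. Formazan was dissolved in DMSO and read at 490 nm. Survival % was blank-corrected against the 0.5% DMSO medium control.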

[13] = target: Metallo-beta-lactamase type 2 (Klebsiella pneumoniae) (UniProt C7C422); test: Binding affinity to wild type N-terminal His6-tagged Klebsiella pneumoniae NDM-1 expressed in Escherichia coli BL21 assessed as formation of compound-intact protein complex by measuring molecular weight measured after 20 mins by ESI-MS analysis
In short: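 NDM-1 (20 µM) incubated 20 min with equimolar compound in 20 mM ammonium acetate. Native sample infused by nano-ESI with spray held ~20 min at 150 V. For the denatured sample, an equal volume of acetonitrile with 0.5% formic acid was added before syringe-pump loading at 5 µL/min. Complex formation was read from mass.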

[14] = target: T1, Metallo-beta-lactamase type 2 (Klebsiella pneumoniae, UniProt C7C422); test: Inhibition of wild type N-terminal His6-tagged Klebsiella pneumoniae NDM-1 expressed in Escherichia coli BL21 assessed as inhibition constant using nitrocefin as substrate measured after 30 mins
T1 sequence (C7C422 whole entry): as the sequence (C7C422 whole entry, the tested form may be a part) above
In short: (§3)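 1 nM purified His6-NDM-1 was mixed with varying compound concentrations in 50 mM phosphate buffer ± 50 µM ZnSO4 with BSA. Nitrocefin was added at 7× Km and velocity read at 482 nm, in triplicate. ln(% residual activity) versus incubation time gave kobs, which was fitted hyperbolically against concentration for KI and kinact.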

[15] = target: Metallo-beta-lactamase type 2 (Klebsiella pneumoniae) (UniProt C7C422); test: (§4) Inhibition of wild type N-terminal His6-tagged Klebsiella pneumoniae NDM-1 expressed in Escherichia coli BL21 using nitrocefin as substrate measured after 30 mins; in short: as §3
[16] = target: T1, Metallo-beta-lactamase type 2; test: as §4; in short: as §3
[17] = Toxicity in Galleria mellonella wax moth larve assessed as mortality at 10 mg/kg relative to control; assay type: organism-based; details: in vivo, read-out: Activity
[18] = target: Metallo-beta-lactamase type 2 (Klebsiella pneumoniae) (UniProt C7C422); test: Inhibition of wild type N-terminal His6-tagged Klebsiella pneumoniae NDM-1 expressed in Escherichia coli BL21 assessed as loss of zinc ion at enzyme active site leading to formation of compound-intact protein complex after 20 mins by ESI-MS analysis
In short: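 Native mass analysis: 20 µM purified NDM-1 plus equimolar compound in 20 mM ammonium acetate, 20 min, then infused into nano-ESI source (spray ~20 min at 150 V). Adduct formation and zinc content were read from protein mass.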

[19] = target: Metallo-beta-lactamase type 2 (Klebsiella pneumoniae) (UniProt C7C422); test: Time dependent inhibition of wild type N-terminal His6-tagged Klebsiella pneumoniae NDM-1 expressed in Escherichia coli BL21 assessed as residual activity using nitrocefin as substrate
In short: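 Purified NDM-1 (residues G36–R270, N-terminal His6, expressed in E. coli BL21), 1 nM, mixed with varying inhibitor concentrations in 50 mM phosphate buffer with or without 50 µM ZnSO4, plus BSA. Nitrocefin at 7×Km was the substrate, read at 482 nm. Residual activity was followed against preincubation time, fitted as pseudo-first-order to give KI and kinact. Triplicate assays.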

HeLa = test: Cytotoxicity against human HeLa cells assessed as increase in cell viability at 0.13 to 2 mg/ml measured after 48 hrs by MTT assay relative to control; assay type: cell-based; details: dose 0.13-2 mg/ml; in short: as §2

Row | Structure (SMILES) | MIC (Morganella morganii [1]) [µg/mL] | MIC (Enterobacter cloacae [2]) [µg/mL] | MIC (Escherichia coli) [µg/mL] | MIC (Morganella morganii [3]) [µg/mL] | fractional inhibitory concentration index (FICI) (Klebsiella pneumoniae) | MIC (Morganella morganii [5]) [µg/mL] | fractional inhibitory concentration index (FICI) (Citrobacter freundii [6]) | fractional inhibitory concentration index (FICI) (Enterobacter cloacae [7]) | MIC (Citrobacter freundii [8]) [µg/mL] | MIC (Enterobacter cloacae [9]) [µg/mL] | further results
1 | O=c1c2ccccc2[se]n1-c1ccccc1 [EBSELEN] | 64 | ≥ 128 | 16 | ≥ 128 | 2 | ≥ 128 | 0.5 | 0.38 | 32 | ≥ 128 | Ki [4]: 0.38 µM
2 | CC(C)(C)OC(=O)NCCn1[se]c2ccccc2c1=O | 2 | 16 | 2 | ≥ 128 | 0.13 | ≥ 128 | 0.25 | 0.19 | 8 | ≥ 128 | Activity [10]: 40%; Activity (Enterobacter cloacae [11]): 60%; mortality [12]: 100%; Activity (L929): Non-Toxic; Activity [13]: 26300 Da; Ki [14]: 17 µM; inhibition [15]: Dose-dependent effect; IC50 [16]: 13 µM; mortality [17]: 100%; inhibition [18]: Active; Activity [19]: 11%; Activity (HeLa): 70%
